Screening data (PubChem BioAssay)
The list is not random: actives were taken first. Their share in the collection is about 4.1%.
KCNQ1 pot: potentiates or activates the human KCNQ1 potassium channel. P51787. CHO-K1 KCNQ1, thallium flux FluxOR fluorescence; stronger effect = higher value. B-score at 10 µM. hit rate 0.35% among 310,000. AID 2648;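 active = fluorescence ratio B-score, a plate-corrected score, at least three library SD, with initial intensity B-score within 5 SD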
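System: Stable KCNQ1 CHO-K1 line | Incubation: 90 min dye loading and 20 min compound exposure, both at room temperature | Measure: Ratio B score | Medium: Assay buffer for compound exposure, DMSO matched across wells | Compound dosing: Single-concentration screen | Probe or stimulus: K+/Tl+ depolarizing stimulus | Measured by: Kinetic FluxOR fluorescence, 10 s baseline plus 110 s post-stimulus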
KCNK9 block: blocks the human KCNK9 two-pore domain potassium channel; Q9NPC2; HEK293 KCNK9, FluxOR thallium flux fluorescence; stronger effect = lower value; B-score at 10 µM; hit rate 1.2% among 310,000; AID 488922;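 active = ratio B-score over 3 SD below the library mean, with starting fluorescence within 5 SD of its mean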;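 also: negative B-score means less thallium flux so channel inhibition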
KCNK3 block: human KCNK3 channel inhibition, primary screen | O14649 | CHO-KCNK3 thallium flux, FluxOR fluorescence; stronger effect = lower value | B-score at 10 µM | hit rate 0.84% among 340,000 | AID 602410;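 active = B-score under library mean minus 4 SD, starting fluorescence ratio at most library mean plus 5 SD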;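 also: more negative B-score means stronger inhibition of thallium flux through KCNK3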
hERG protect: compounds protecting human hERG from proarrhythmic drug block; AID 1511; hit rate 0.51% among 310,000; activation (rescue from dofetilide block), less the hit threshold, % at 10 µM; Q12809; CHO-hERG, FluxOR thallium flux, dofetilide IC70 present;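 active = activation above the mean of controls blocked by dofetilide plus 5 SD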;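 also: thallium influx through hERG after potassium depolarization seen as dye fluorescence rise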
KCC2 mod: modulators of human KCC2 chloride dependent transport | B-score of Tl+ flux slope (higher = more flux/activation; lower = inhibition) at 10 µM | hit rate 2.2% among 190,000 | KCC2 cells, thallium flux FluoZin-2 fluorescence | Q9H2X9;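 active = thallium flux slope and its plate-corrected score both differing from the plate sample mean at a set confidence after two filtering rounds, in either direction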;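 also: slope of fluorescence scaled to starting intensity during 10 to 20 s after thallium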
KCNQ1 inh: inhibitors of human KCNQ1 potassium channel | B-score at 10 µM | AID 2642 | CHO-K1 KCNQ1, FluxOR thallium flux fluorescence; stronger effect = higher value | hit rate 1.3% among 310,000;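 active = compounds whose thallium flux B-score, printed positive for inhibition, exceeds three library SD while starting fluorescence stays within three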;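 also: channel opened by potassium depolarization with thallium stimulus after 20 min compound exposure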
KCC2 secondary: confirmation of human KCC2 transport modulators. normalised thallium flux (F/F0 slope) at 10 µM. shares compounds with KCC2 mod. AID 1713. HEK293-KCC2, thallium flux, FluoZin2 fluorescence; stronger effect = higher value. hit rate 15% among 3,700;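 active = thallium flux slope above the same plate's solvent-only control mean plus 3 SD; inconclusive = the two replicate wells disagree; inactive = no significant difference from solvent-only control wells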
KCC2 bumet counter: bumetanide-insensitive thallium flux in KCC2 cells with ouabain, counter-screen | shares compounds with KCC2 mod | HEK293-KCC2 + bumetanide/ouabain, thallium flux FluoZin2; stronger effect = higher value | normalized thallium flux at 10 µM | hit rate 49% among 3,700;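 active = thallium entry rate above the same plate's blocked-transporter control wells by more than 3 SD; inconclusive = the two repeat wells disagree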;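 also: raw slope of fluorescence over initial fluorescence between 10 and 20 s after thallium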
KCC2 sec2: confirmation of human KCC2 transport modulators; hit rate 23% among 3,700; normalized thallium flux at 10 µM; shares compounds with KCC2 mod; HEK293-KCC2, thallium flux FluoZin2 fluorescence; actives lie on both sides; F/F0 rise rate, 10–20 s post-thallium;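 active = thallium flux slope more than 3 SD above or below the plate's solvent-only control mean, mostly below; inconclusive = the two repeat wells disagreed; inactive = no significant shift from solvent-only controls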;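 also: raw slope with 0.1% DMSO as baseline and bumetanide as block control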
HEK293 Tl flux: counter-screen for KCC2 modulators: effect in parental HEK293 cells; hit rate 46% among 3,700; shares compounds with KCC2 mod; thallium flux rate (normalised fluorescence) at 10 µM; thallium flux FluoZin2, ouabain; baseline-ratio fluorescence slope, 10–20 s after thallium;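 active = thallium flux rate significantly above the same plate's solvent-only control wells, beyond their mean plus 3 SD; inconclusive = the two replicate wells gave conflicting results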
KCC2 ouabain: modulates human KCC2 on retest with ouabain | shares compounds with KCC2 mod | HEK293-KCC2, thallium flux FluoZin2 fluorescence; bidirectional: low = inhibitor, high = activator | raw Tl+ flux slope (below DMSO = inhibition, above = activation) at 10 µM | hit rate 48% among 3,700;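 active = thallium flux slope beyond 3 SD from same-plate DMSO control mean in most replicates, usually higher, sometimes lower; inconclusive = repeat tests gave conflicting results; inactive = no significant difference from controls in most replicates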;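 also: slope of initial-normalized fluorescence between seconds 10 and 20 after thallium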
HEK293 Tl flux2: acts in parental HEK cells, second KCC2 counter-screen. shares compounds with KCC2 mod. HEK293 parental, thallium flux FluoZin-2 fluorescence slope. thallium flux slope at 10 µM. hit rate 33% among 3,700;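 active = thallium flux slope above the same plate's solvent-control mean plus 3 SD in both duplicate wells; inconclusive = duplicate wells that disagreed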;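 also: run without ouabain in cells lacking the KCC2 cotransporter; slope of fluorescence scaled to its starting value between 10 and 20 s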
* hit, by the source's call.

Results for O=C(CSc1nc(=O)n2ccccc2n1)NCc1ccc(F)cc1 ?
KCNQ1 pot: inactive; KCNK9 block: inactive; KCNK3 block: inactive; hERG protect: -11; KCNQ1 inh: inactive

How did Cc1occc1C(=O)N/N=C/c1ccc(Br)s1 do in these assays?
KCNQ1 pot: inactive; KCNK9 block: inactive; KCNK3 block: inactive; hERG protect: -3; KCC2 mod: 78*; KCNQ1 inh: inactive; KCC2 secondary: inconclusive; KCC2 bumet counter: 0.03*; KCC2 sec2: 0.032; HEK293 Tl flux: 0.036*; KCC2 ouabain: 0.052*; HEK293 Tl flux2: 0.022*

How did Cc1ncoc1C(=O)N1CCCC(C(=O)c2ccc(-c3ccccc3)cc2)C1 (stereo not drawn) do in these assays?
KCNQ1 pot: inactive; KCNK9 block: inactive; KCNK3 block: inactive; hERG protect: -15; KCC2 mod: -3.3*; KCNQ1 inh: inactive; KCC2 secondary: inconclusive; KCC2 bumet counter: 0.0062; KCC2 sec2: 0.03; HEK293 Tl flux: 0.0065; KCC2 ouabain: 0.021*; HEK293 Tl flux2: inconclusive

What do the screens show for `COc1ccc(/C=C/C(=O)NC(=S)NNC(=O)c2cc(OC)c(OC)c(OC)c2)cc1`?
KCNQ1 pot: inactive; KCNK9 block: inactive; KCNK3 block: inactive; hERG protect: -8; KCC2 mod: 4.5*; KCNQ1 inh: inactive; KCC2 secondary: 0.0094; KCC2 bumet counter: inconclusive; KCC2 sec2: 0.032; HEK293 Tl flux: 0.0042; KCC2 ouabain: 0.021; HEK293 Tl flux2: 0.01

What do the screens show for `CC(=O)C[C@@H](O)CC(=O)[C@@H]1OC(=O)[C@H](C)CCCCc2ccccc21`?
KCNK3 block: inactive

Results for C/C(=N\NC(=O)c1ccc(Br)cc1)C1C(=O)c2ccccc2C1=O ?
KCNQ1 pot: inactive; KCNK9 block: inactive; KCNK3 block: inactive; hERG protect: -22; KCC2 mod: -5.4*; KCNQ1 inh: inactive; KCC2 secondary: 0.0059; KCC2 bumet counter: 0.0045; KCC2 sec2: 0.023*; HEK293 Tl flux: 0.0086; KCC2 ouabain: inconclusive; HEK293 Tl flux2: 0.012

What do the screens show for `Cc1ccnc(NS(=O)(=O)c2ccc(NC(=O)CC(C)c3ccccc3)cc2)n1` (stereo not drawn)?
KCNQ1 pot: inactive; KCNK9 block: inactive; KCNK3 block: inactive; hERG protect: -7; KCNQ1 inh: inactive

How did CCOc1cc(C2NN=C(c3ccccc3)S2)ccc1OCc1ccccc1Cl (stereo not drawn) do in these assays?
KCNQ1 pot: inactive; KCNK9 block: inactive; KCNK3 block: inactive; hERG protect: -13; KCC2 mod: 6*; KCNQ1 inh: inactive; KCC2 secondary: 0.0085; KCC2 bumet counter: 0.0045; KCC2 sec2: 0.031; HEK293 Tl flux: 0.0077; KCC2 ouabain: 0.019; HEK293 Tl flux2: 0.01

Results for CCOc1ccc(S(=O)(=O)N2CCC(C(=O)OC(C)C(=O)NC3CCCCC3C)CC2)cc1 (stereo not drawn) ?
KCNK3 block: inactive
